Screening data: PubChem, The Scripps Research Institute Molecular Screening Center
Shown are actives, neighbours in structure and some others; about 1.9% of the full set was active somewhere.
ZTA DNA inh = counter-screen for EBNA-1 inhibitors: inhibitors of Epstein-Barr virus ZTA | ZTA-DNA binding, fluorescence polarization | inhibition, % at 11 µM | 320,000 tested, 0.15% active | AID 2234; in the data active means inhibition above about 33%
HCV NS3 hel inh = inhibitors of HCV NS3 helicase, primary screen, biochemical, Cy5 molecular beacon fluorescence; inhibition, % at 10.9 µM; 290,000 tested, 0.56% active; Hepatitis C virus NS3 helicase; NS3 helicase DNA unwinding;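 active means inhibition above the mean of all tested compounds plus 3 SD, set per campaign, cut at about 35% in these data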;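 further: 0% = DMSO wells and 100% = thioflavine S control wells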
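System: NS3 helicase fragment of HCV / Schedule: 1 h at 25 °C / Control set: DMSO alone as 0% and 110 µM thioflavine S as 100% / Reagent: Cy5/quencher beacon DNA duplex and ATP to start / Technique: Cy5 fluorescence / Replication: singlicate / Evaluation: % inhibition of end-to-start signal ratio versus controls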
EBNA-1 inhibitor = EBNA-1 DNA-binding inhibitors, primary screen, biochemical, fluorescence polarization | 300,000 tested, 0.34% active | inhibition, % at 14.8 µM; in the data active means inhibition above about 28%
PP1 inh = PP1-alpha phosphatase inhibitors, primary screen, counter-screen for PP5 inhibitor project, biochemical, fluorescence, OMFP substrate, single point; purified PP1alpha; inhibition, % at 6.7 µM; 320,000 tested, 0.9% active; AID 2235, 2010; Serine/threonine-protein phosphatase PP1-alpha catalytic subunit (Homo sapiens), P62136;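 active means inhibition above the mean inhibition of all tested compounds plus 3 SD, computed separately for each screening campaign, cut at about 15% in these data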
Target sequence (P62136 whole entry, looked up): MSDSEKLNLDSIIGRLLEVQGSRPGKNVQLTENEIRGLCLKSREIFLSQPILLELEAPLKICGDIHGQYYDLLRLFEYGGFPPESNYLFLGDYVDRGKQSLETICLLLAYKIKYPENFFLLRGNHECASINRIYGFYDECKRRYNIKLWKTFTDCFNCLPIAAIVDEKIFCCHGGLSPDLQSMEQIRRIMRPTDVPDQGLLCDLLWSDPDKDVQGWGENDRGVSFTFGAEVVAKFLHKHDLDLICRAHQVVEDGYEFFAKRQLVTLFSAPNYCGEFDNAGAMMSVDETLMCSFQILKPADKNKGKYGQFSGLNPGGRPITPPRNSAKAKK
HCV core dimer = inhibitors of HCV core protein dimerization, primary screen, biochemical, TR-FRET, high-throughput. TR-FRET GST/Flag-core106 dimerization, 1536-well. inhibition, % at 5 µM. 300,000 tested, 0.33% active;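 active means inhibition above the mean of all tested compounds plus 3 SD, set per screening campaign, cut at about 45% in these data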
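Material: Tagged HCV core106 pair (GST and Flag) | Amount: GST-core106 13.5 nM, Flag-core106 17 nM | Medium: KF-containing HEPES buffer, pH 7.45, DTT, CHAPS, BSA | Reagent: Eu donor and XL665 acceptor anti-tag antibodies | Schedule: 4 h at 22.5 °C | Technique: Time-resolved FRET, ex 340 nm, em 617 and 671 nm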
Active calls of the source: *; x = not tested or not shown.

SMILES | ZTA DNA inh | HCV NS3 hel inh | EBNA-1 inhibitor | PP1 inh | HCV core dimer
CSc1ncc(CN2CCCC(C(=O)Nc3ccc(-c4ccco4)cc3)C2)cn1 (stereo not given) | -7 | -11 | -8 | 10 | 57*
Cc1cccc(N(C)S(=O)(=O)c2ccc3[nH]cc(C(=O)N4CCOCC4)c(=O)c3c2)c1 | -4 | 3 | -6 | 1 | -6
Cc1cc(OCC(=O)Nc2ccc(S(=O)(=O)N3CCN(C)CC3)cc2)ccc1Br | -11 | -38 | 10 | 1 | -3
Cc1oc2ccc(NS(=O)(=O)c3ccc(C(C)(C)C)cc3)cc2c1C(=O)Nc1ccccc1 | 6 | 2 | -4 | 6 | 54*
Clc1ccccc1/C=N/Nc1cc(N2CCOCC2)ncn1 | x | 14 | x | x | x
COc1ccc(/C(O)=C2/C(=O)C(=O)N(c3ccccn3)C2c2ccc(OC)cc2)cc1 (stereo not given) | x | 5 | x | x | x
O=C(c1ccco1)[C@@H]1[C@@H]2C(=O)N(c3ccc(Br)cc3)C(=O)[C@@H]2C2c3ccccc3C=CN21 (stereo not given in full) | x | 43* | x | x | x
O=C(NNC(=O)c1cccnc1SCc1cccc([N+](=O)[O-])c1)c1ccc(F)cc1 | -1 | 0 | -4 | -1 | 4
O=C(NCc1ccccc1Cl)C1CCC(CNc2nc(=S)[nH]c3ccccc23)CC1 (stereo not given) | 4 | -10 | -22 | -3 | 9
C=CCN=c1scc(-c2ccccc2)n1/N=C/c1ccccn1 | 84* | -4 | 9 | 6 | 12
CCOC(=O)N1CCN(S(=O)(=O)c2ccc(C(=O)NNc3nc4ccc(Cl)cc4s3)cc2)CC1 | 0 | -4 | 9 | 16* | 17
CCCCN(CCCNC(=O)c1ccc2nc(N3CCOCC3)sc2c1)Cc1ccccc1 | -2 | -13 | -10 | -2 | -2
CCOc1ccccc1NC(=O)CCS(=O)(=O)c1ccc(OC)cc1 | 26 | -9 | 5 | -1 | 6
NC(=O)COc1ccc(-n2cnnn2)cc1 | 10 | -16 | 5 | 3 | 46*
O=C(COc1ccccc1Cl)c1ccc[nH]1 | -5 | 3 | -17 | -8 | 67*
CN(C)S(=O)(=O)c1cccc(-c2nn(-c3ccccc3)cc2/C=C2\SC(=S)NC2=O)c1 | 20 | 32 | 6 | 17* | 52*
O=C(CSCc1c(F)cccc1Cl)NCc1cccnc1 | 11 | 2 | -6 | -3 | 5
COCCN1C(=O)C(O)=C(C(=O)c2ccco2)C1c1cccc(Oc2ccccc2)c1 (stereo not given) | -15 | 30 | -5 | 25* | -5
Cc1cc(/C=N/NC(=O)Cn2c3ccccc3c(=O)c3ccccc32)c(C)n1-c1ccccc1 | 14 | 20 | 5 | 14 | 62*
Cc1cc(-c2csc(N)n2)c(C)n1CCC(C)C | -17 | 20 | -10 | 16* | 25
Oc1ccc(N=Nc2cccc(Cl)c2)cc1C=Nc1ccc(N2CCOCC2)cc1 | x | 19 | x | x | x
COc1ccc(/C=C/C(=O)O)cc1S(=O)(=O)NCc1cccnc1 | 16 | 2 | 5 | 0 | 4
O=C(C1=C(O)C(=O)N(CCN2CCOCC2)C1c1ccc(Cl)cc1)c1cc2ccccc2o1 (stereo not given) | 11 | 13 | -4 | 19* | 6
NNC(=S)Nc1ccc(S(=O)(=O)N2CCCCC2)cc1 | 13 | -2 | 4 | 2 | 7
Cc1ccc(CNC(=O)CS(=O)(=O)c2cn(CC(=O)N3CCOCC3)c3ccccc23)cc1 | 0 | 4 | 4 | -3 | -6
SMILES | ZTA DNA inh | HCV NS3 hel inh | EBNA-1 inhibitor | PP1 inh | HCV core dimer
COc1ccc(/C=C2\C(=O)NC(=S)N2C(=O)c2ccc(C)cc2)cc1 | 15 | 13 | 3 | 16* | 19
Cc1ccc(C)c(C(=O)COC(=O)C2CCN(c3ccc(C(F)(F)F)cn3)CC2)c1 | -9 | x | -3 | -3 | 5
O=C(CSc1nnc(Cc2ccccc2)o1)c1cc(F)ccc1F | -3 | 2 | 13 | 0 | -6
O=C(CNc1ccc2ccccc2c1)N/N=C/c1ccc(C(=O)O)cc1 | 16 | 1 | 7 | -3 | -6
O=C(Nc1ccc(Cl)cc1)Nc1ccc(Cl)c(Cl)c1 | 10 | x | x | 4 | x
N=C1/C(=C\c2ccc(Br)o2)C(=O)N=C2SC(CC(=O)N3CCCCC3)=NN12 | -15 | 19 | -10 | -3 | 8
